Assay [1] concerns the target T1, Adenosine receptor A1 (Homo sapiens) (UniProt P30542).
T1 sequence (whole entry): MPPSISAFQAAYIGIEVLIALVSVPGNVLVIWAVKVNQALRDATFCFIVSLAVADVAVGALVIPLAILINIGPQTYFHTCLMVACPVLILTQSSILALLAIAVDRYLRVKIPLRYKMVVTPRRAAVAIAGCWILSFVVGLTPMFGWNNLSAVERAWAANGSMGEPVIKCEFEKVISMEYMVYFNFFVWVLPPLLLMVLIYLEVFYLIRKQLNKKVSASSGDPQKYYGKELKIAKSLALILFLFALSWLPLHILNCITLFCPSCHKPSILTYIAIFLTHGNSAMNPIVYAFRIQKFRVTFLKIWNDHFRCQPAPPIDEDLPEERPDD
The experiment in a line: Inhibition of [3H]CCPA binding to human Adenosine A1 receptor at 10e-6 M. The essentials:
(§1)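 Human A1 receptors expressed in CHO-cell membranes, incubated 60 min at 25 °C in 50 mM Tris-HCl (pH 7.4) with the compound at a fixed concentration. Conditions were [3H]CCPA ~1.0 nM with 20 µg protein, or [3H]DPCPX ~1.6 nM with 10 µg protein. Nonspecific binding was defined with 10 µM DPCPX, and samples were filtered and counted. Results are % specific binding remaining, as means of three experiments in duplicate.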

Assay [2] deals with T1, Adenosine receptor A1 (Homo sapiens). The experiment in a line: Inhibition of [3H]CCPA binding to human Adenosine A1 receptor at 10e-7 M. A digest of the protocol:
as §1

The target is the same in assay [3]. Briefly: Inhibition of [3H]DPCPX binding to human Adenosine A1 receptor at 10e-6 M. A digest of the protocol: as §1
Assay [4] shares this target. Briefly: Association constant for [3H]CCPA binding to Adenosine A1 receptor in the presence of compound. The essentials: (§2)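 Kinetics on membranes (30 µg) from CHO cells expressing recombinant human A1 receptors, using [3H]CCPA at 1 nM, with or without compound. Association was started by adding membranes to the radioligand. For dissociation, membranes were preloaded with radioligand for 60 min at 25 °C, then 100 µM 8-cyclopentyltheophylline was added. Bound ligand was separated by GF/B filtration and counted by scintillation; t1/2 and rate constants were derived.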

The target is the same in assay [5]. The experiment in a line: Association half life for [3H]-CCPA binding to Adenosine A1 receptor in the presence of compound. A digest of the protocol: as §2
Assay [6] shares this target. Briefly: Dissociation half life for [3H]CCPA binding to Adenosine A1 receptor in the presence of compound. The essentials:
as §2

Assay [7] shares this target. The experiment in a line: Dissociation constant for [3H]-CCPA binding to Adenosine A1 receptor in the presence of compound. The essentials:
as §2

Assay [8] has the same target. Briefly: Association half life for [3H]CCPA binding to Adenosine A1 receptor in the presence of compound. A digest of the protocol: as §2
For assay [9] the target is unchanged. The experiment in a line: Dissociation half life of [3H]CCPA binding to Adenosine A1 receptor. The essentials: as §2

Experimental findings from ChEMBL document CHEMBL1142664, “Synthesis and biological evaluation of a new series of 2,3,5-substituted [1,2,4]-thiadiazoles as modulators of adenosine A1 receptors and their molecular mechanism of action” (J Med Chem, 2005) are described below.

Structures are written as SMILES.

Turning to `CCC/N=c1/nc(-c2ccccc2)n(-c2ccccc2)s1`, the Specific binding in assay [1] worked out at 26%; in assay [2], 98%; in [3], 135%.
`Cc1cccc(-n2s/c(=N\c3ccccc3)nc2-c2ccccc2)c1`: the Specific binding is 89% in assay [1], 96% in assay [2] and 107% in [3].
Consider `c1ccc(C/N=c2\nc(-c3ccccc3)n(-c3ccccc3)s2)cc1`, for which the Specific binding came out at 43% in assay [1], 101% in [2] and 124% in [3].
For `Cc1cccc(-n2s/c(=N/C3CCCC3)nc2-c2ccccc2)c1` the same measures were 35%, 96% and 101%.
On to `CCCC/N=c1/nc(-c2ccccc2)n(-c2cccc(C)c2)s1`, for which the Specific binding in [1] is 36%; in assay [2] it was 99%; in assay [3], 114%.
For `C/N=c1\nc(C2C=CC=CC2)n(C2C=CC=CC2)s1` (configuration not stated), the Specific binding was 16% in assay [1], 97% in assay [2] and 122% in assay [3]. For the same compound, the k on in assay [4] came to 5.83e+06 M⁻¹ s⁻¹. The T1/2 in [5] came out at 2 min; in [6] it was 12.4 min. For the same compound, in assay [7], the Koff was determined as 0.000933 s⁻¹.
As for `OCCC/N=c1/nc(-c2ccccc2)n(-c2ccccc2)s1`, the figures for the Specific binding in [1], in assay [2] and in assay [3] were 27%, 106% and 127%, respectively.
On to `Cc1cccc(-n2s/c(=N\Cc3ccccc3)nc2-c2ccccc2)c1`, for which the values for the Specific binding in assay [1], in assay [2] and in assay [3] were 66%, 99% and 116%, respectively.
In the case of `CC/N=c1/nc(-c2ccccc2)n(-c2ccccc2)s1`, the Specific binding in [1] worked out at 20%; in assay [2] it was 99%; in assay [3], 134%.
In the case of `CC/N=c1/nc(-c2ccccc2)n(-c2cccc(C)c2)s1`, the Specific binding in [1] amounted to 24%; in assay [2], 100%; in assay [3], 125%.
Take `Cc1cccc(-n2s/c(=N/CCCO)nc2-c2ccccc2)c1`: the Specific binding in [1] came to 29%; in [2], 97%; in assay [3], 142%.
As for `C/N=c1/nc(-c2ccccc2)n(-c2cccc(C)c2)s1`, the Specific binding is 23% in [1], 96% in assay [2] and 132% in assay [3].
As for `CCC/N=c1/nc(-c2ccccc2)n(-c2cccc(C)c2)s1`, the Specific binding in assay [1] came to 29%; in assay [2] it was 97%; in [3], 126%.
As to `CCCC/N=c1/nc(-c2ccccc2)n(-c2ccccc2)s1`, the Specific binding was 27% in assay [1], 101% in [2] and 126% in [3].
The matching figures for `Cc1cccc(-n2s/c(=N\C(C)C)nc2-c2ccccc2)c1`: 29%, 100% and 121%.
Take `c1ccc(/N=c2/nc(-c3ccccc3)n(-c3ccccc3)s2)cc1`: the Specific binding in assay [1] came out at 66%; in assay [2], 104%; in assay [3] it was 106%.
On to `CC(C)/N=c1/nc(-c2ccccc2)n(-c2ccccc2)s1`, for which the Specific binding in [1] is 23%; in assay [2], 97%; in assay [3], 126%.
Consider `c1ccc(-c2n/c(=N/C3CCCC3)sn2-c2ccccc2)cc1`, for which the results for the Specific binding in assay [1], in [2] and in [3] were 25%, 100% and 123%, respectively. Also, the k on in assay [4] worked out at 4.17e+06 M⁻¹ s⁻¹. Further, the results for the T1/2 in [8] and in assay [9] were 2.9 min and 12 min, respectively. For the same compound, the Koff in [7] was 0.000967 s⁻¹.
